What was measured:
[1] = target: T1, Lethal(3)malignant brain tumor-like protein 4 (Homo sapiens, UniProt Q8NA19); test: Binding affinity to L3MBTL4 by chemiluminescent assay
T1 sequence (Q8NA19 whole entry): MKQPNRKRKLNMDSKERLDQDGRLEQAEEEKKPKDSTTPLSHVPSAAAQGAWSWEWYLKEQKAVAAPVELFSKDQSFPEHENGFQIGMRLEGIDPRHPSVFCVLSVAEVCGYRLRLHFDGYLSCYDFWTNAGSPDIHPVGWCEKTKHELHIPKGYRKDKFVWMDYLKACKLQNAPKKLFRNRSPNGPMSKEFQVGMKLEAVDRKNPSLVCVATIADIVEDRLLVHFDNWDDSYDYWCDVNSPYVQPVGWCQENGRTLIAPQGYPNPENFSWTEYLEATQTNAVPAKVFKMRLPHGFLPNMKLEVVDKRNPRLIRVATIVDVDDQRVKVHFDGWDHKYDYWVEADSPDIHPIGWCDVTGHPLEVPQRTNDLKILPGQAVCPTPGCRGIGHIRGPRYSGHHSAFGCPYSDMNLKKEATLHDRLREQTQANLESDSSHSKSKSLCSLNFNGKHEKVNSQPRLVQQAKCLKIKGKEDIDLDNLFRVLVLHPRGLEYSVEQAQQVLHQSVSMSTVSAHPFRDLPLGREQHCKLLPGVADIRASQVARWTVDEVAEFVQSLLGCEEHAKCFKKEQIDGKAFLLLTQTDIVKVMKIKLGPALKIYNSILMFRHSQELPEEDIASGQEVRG
Summary of the method: (§1)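 AlphaScreen bead-based chemiluminescent proximity assay measuring antagonism of methylated histone peptide binding to the MBT/methyl-lysine reader domain. The peptide is H3K9Me1, the same one used as FAM-labelled probe (H3 residues 1-15, monomethyl K9) in the FP assay. A separate counterscreen was run for compound interference with the assay signal.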

[2] = target: MBT domain-containing protein 1 (Homo sapiens, UniProt Q05BQ5); test: Binding affinity to MBTD1 by chemiluminescent assay; summary of the method: as §1
Chain of MBT domain-containing protein 1 (Q05BQ5 whole entry, the tested form may be a part): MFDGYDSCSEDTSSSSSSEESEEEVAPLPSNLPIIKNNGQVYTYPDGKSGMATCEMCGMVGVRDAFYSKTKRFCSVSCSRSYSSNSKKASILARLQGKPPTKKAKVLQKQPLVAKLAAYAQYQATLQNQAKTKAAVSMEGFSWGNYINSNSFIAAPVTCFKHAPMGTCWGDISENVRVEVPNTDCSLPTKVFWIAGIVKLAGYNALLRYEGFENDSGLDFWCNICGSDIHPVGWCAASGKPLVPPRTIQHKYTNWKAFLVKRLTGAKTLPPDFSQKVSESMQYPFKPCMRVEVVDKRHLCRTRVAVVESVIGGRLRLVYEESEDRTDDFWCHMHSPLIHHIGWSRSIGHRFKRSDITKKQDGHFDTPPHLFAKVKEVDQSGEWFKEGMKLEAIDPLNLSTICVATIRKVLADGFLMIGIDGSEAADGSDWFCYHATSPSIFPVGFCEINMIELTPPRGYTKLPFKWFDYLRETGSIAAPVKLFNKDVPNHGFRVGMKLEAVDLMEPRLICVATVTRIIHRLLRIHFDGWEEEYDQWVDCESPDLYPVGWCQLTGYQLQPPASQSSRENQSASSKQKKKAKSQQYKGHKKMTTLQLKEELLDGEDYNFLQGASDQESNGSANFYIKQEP

[3] = target: T2, Lethal(3)malignant brain tumor-like protein 3 (Homo sapiens, UniProt Q96JM7); test: Binding affinity to L3MBTL3 by chemiluminescent assay; summary of the method: as §1
T2 sequence (Q96JM7 whole entry): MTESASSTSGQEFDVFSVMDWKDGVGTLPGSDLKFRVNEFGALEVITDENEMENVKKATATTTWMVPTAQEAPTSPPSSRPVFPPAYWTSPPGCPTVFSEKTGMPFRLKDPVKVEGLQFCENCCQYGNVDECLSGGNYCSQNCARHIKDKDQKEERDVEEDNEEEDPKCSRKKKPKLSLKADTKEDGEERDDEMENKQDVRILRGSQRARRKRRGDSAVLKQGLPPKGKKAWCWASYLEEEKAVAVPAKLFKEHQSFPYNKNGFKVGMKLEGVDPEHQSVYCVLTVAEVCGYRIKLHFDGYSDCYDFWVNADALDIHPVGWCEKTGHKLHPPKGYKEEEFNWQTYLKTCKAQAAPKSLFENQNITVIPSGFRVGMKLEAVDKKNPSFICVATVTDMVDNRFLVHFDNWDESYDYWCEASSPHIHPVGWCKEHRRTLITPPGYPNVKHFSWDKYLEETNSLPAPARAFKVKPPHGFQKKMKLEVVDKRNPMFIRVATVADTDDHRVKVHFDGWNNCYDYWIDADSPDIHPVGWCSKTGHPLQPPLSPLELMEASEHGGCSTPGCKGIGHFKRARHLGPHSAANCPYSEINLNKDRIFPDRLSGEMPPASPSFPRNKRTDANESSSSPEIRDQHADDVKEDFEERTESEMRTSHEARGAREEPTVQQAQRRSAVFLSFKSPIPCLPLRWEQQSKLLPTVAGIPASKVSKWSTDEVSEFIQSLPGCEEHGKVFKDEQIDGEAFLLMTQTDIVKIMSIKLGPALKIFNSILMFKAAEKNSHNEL

[4] = target: T3, Scm-like with four MBT domains protein 1 (Homo sapiens, UniProt Q9UHJ3); test: Binding affinity to human SFMBT by chemiluminescent assay; summary of the method: as §1
T3 sequence (Q9UHJ3 whole entry): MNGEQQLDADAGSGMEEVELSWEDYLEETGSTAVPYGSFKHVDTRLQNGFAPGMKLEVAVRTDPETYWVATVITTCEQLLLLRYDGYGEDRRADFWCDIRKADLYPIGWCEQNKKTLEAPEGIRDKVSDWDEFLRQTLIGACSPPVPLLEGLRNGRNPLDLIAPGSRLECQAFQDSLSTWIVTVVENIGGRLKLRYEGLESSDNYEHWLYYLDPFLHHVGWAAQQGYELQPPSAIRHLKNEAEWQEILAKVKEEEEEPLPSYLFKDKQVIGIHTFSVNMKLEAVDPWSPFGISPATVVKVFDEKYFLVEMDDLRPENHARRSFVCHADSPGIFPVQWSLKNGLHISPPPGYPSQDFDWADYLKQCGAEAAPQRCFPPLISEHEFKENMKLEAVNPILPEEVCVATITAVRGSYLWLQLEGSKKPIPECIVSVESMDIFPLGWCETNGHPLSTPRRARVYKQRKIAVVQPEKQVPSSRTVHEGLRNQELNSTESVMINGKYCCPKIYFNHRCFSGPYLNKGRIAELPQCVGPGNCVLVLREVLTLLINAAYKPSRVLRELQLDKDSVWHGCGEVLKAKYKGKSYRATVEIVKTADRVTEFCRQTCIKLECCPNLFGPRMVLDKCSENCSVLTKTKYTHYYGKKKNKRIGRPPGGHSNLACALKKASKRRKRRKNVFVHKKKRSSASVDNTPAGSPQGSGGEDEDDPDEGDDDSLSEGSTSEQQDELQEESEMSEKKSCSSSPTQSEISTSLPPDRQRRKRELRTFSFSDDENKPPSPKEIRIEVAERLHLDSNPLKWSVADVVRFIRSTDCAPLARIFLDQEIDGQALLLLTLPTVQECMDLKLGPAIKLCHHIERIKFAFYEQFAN

[5] = target: T4, Chromobox protein homolog 7 (Homo sapiens, UniProt O95931); test: Binding affinity to CBX7 by chemiluminescent assay; summary of the method: as §1
T4 sequence (O95931 whole entry): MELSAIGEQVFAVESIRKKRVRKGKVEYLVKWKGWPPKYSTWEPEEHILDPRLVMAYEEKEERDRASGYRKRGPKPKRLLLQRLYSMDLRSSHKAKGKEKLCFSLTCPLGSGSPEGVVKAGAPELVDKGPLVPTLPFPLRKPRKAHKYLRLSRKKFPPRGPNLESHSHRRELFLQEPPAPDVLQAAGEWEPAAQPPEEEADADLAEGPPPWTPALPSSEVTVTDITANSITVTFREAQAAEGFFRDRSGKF

PHD finger protein 13 = PHD finger protein 13 (Homo sapiens, UniProt Q86YI8); test: Binding affinity to PHF13 by chemiluminescent assay; summary of the method: as §1
Chain of PHD finger protein 13 (Q86YI8 whole entry): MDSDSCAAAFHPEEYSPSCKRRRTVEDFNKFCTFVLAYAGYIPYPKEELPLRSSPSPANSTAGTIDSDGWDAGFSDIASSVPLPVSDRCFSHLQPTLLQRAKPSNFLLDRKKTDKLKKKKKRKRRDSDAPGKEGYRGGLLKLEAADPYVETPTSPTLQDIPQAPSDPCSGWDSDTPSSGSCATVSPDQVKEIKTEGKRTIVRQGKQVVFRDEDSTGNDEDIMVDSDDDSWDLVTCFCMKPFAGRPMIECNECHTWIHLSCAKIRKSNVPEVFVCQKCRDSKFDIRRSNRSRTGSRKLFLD

IC50 [2]	IC50 [4]	IC50 [5]	IC50 (PHD finger protein 13)	IC50 (PHD finger protein 13; read-out: IC50) [µM]	Compound	IC50 ([1]; read-out: IC50) [µM]	IC50 [3] [µM]	IC50 [1]
Not Active	Not Active	Not Active	Not Active	–	O=C(c1cncc(Br)c1)N1CCC(N2CCCC2)CC1	69	35	–
Not Active	Not Active	Not Active	–	48	O=C(NCCCCCN1CCCC1)c1cncc(Br)c1	–	28	Not Active

Reference: ChEMBL document CHEMBL1765036, “Small-molecule ligands of methyl-lysine binding proteins” (J Med Chem, 2011)
